The results in this text go back to PubChem BioAssay AID504543 (Southern Research Specialized Biocontainment Screening …, 2011).

The test system of experiment [1] is E. coli UTI89 K1F phage lysis inhibition, OD600 3 h. Description: inhibitors of K1F phage lysis of E. coli UTI89, dose response, capsule biogenesis inhibitor project, strain UTI89, C7 control, set 2 (AID 504543). The note with it: for CC50: measured here: cytotoxicity. An outline of the steps:
(§1)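 Assay system – E. coli UTI89 (K1) and kpsM mutant · Probe or stimulus – K1F bacteriophage, added after compound pre-incubation · Times – 1.25 h compound pre-incubation at 37 °C, 3 h phage exposure · Technique – absorbance at 600 nm (OD600) · Control set – kpsM mutant, 1% DMSO wells · Repeats – four replicate wells per compound concentration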

Assay in experiment [2]: as above
The settings on record: E. coli UTI89 K1F phage lysis inhibition, OD600 3 h; at 300 µM (top of the series). The method, boiled down:
as §1

Active and inactive are the calls of the source.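 Rule for the calls: active = phage lysis blocked by at least 50% at any tested concentration; inactive = the rest.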

Consider `O=C1c2c(O)ccc(O)c2C(=O)c2c(NCCNCCO)ccc(NCCNCCO)c21`, for which, in experiment [1], the IC50 was 201 µM and the CC50 is > 300 µM.
As to `COc1ccc(-c2cc(C(=O)O)c3ccccc3n2)cc1`, the inhibition of phage lysis in experiment [2] was 1.1% (inactive). Further, in experiment [1], the CC50 stood at 112 µM.
Take `COc1cc(/C=N/N=C(N)N)ccc1OCc1ccccc1Cl`: in experiment [2], the inhibition of phage lysis was -29.8% (inactive). In experiment [1], the CC50 worked out at 11.4 µM.
In the same order, the values of `NC(N)=N/N=C/c1ccc(OCc2ccccc2)cc1` are -28.3% (inactive) and 9.38 µM.
Regarding `O=C(Nc1cccc(C2=NCCN2)c1)Nc1cccc(C2=NCCN2)c1`, the inhibition of phage lysis in experiment [2] was 14.2% (inactive). For the same compound, the CC50 in experiment [1] came to 69.1 µM.
In the case of `Cc1cccc(-c2cc(C(=O)O)c3ccccc3n2)c1`, in experiment [2], the inhibition of phage lysis was -1.53% (inactive). This compound also displayed a CC50 in experiment [1] of 138 µM.
In the same order, the values of `CCN(CC)c1ccc2c(-c3ccc(S(=O)(=O)O)cc3S(=O)(=O)O)c3ccc(=[N+](CC)CC)cc-3oc2c1` are -8.77% (inactive) and < 2.35 µM.
Take `N=C(N)SCCc1cccc(CCSC(=N)N)c1`: in experiment [1], the IC50 was 135 µM and the CC50 worked out at 181 µM.
